Laboratory results taken from ChEMBL document CHEMBL1156110, “Novel N-hydroxybenzamide-based HDAC inhibitors with branched CAP group” (Bioorg Med Chem Lett, 2009).
Active and inactive are the calls of the source. No cut-off for these calls is given here.

Legend:
HepG2 = assay: Antiproliferative activity against human HepG2 cells after 48 hrs by MTT assay; format: functional; details: HepG2, 48 h
U-937 [1] = assay: Cell cycle arrest in human U937 cells assessed as accumulation at S phase at 5 uM after 30 hrs by FACS; format: functional, cell-based
A549 = assay: Antiproliferative activity against human A549 cells after 48 hrs by MTT assay; format: functional; details: A549, 48 h
PC-3 = assay: Antiproliferative activity against human PC3 cells after 48 hrs by MTT assay; format: functional; details: PC-3, 48 h
HCT-116 = assay: Antiproliferative activity against human HCT116 cells after 48 hrs by MTT assay; format: functional; details: HCT-116, 48 h
U-937 [2] = assay: Induction of apoptosis in human U937 cells at 5 uM after 30 hrs by propidium iodide and annexin V staining; format: functional, cell-based
[3] = Inhibition of HDAC
U-937 [4] = assay: Induction of granulocytic differentiation in human U937 cells assessed as CD11c positive PI negative cells at 5 uM after 30 hrs by FACS; format: functional, cell-based
In short: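 U937 human leukemia cells treated 30 h at 5 µM; differentiation scored by FACS as the percentage of CD11c-positive, PI-negative cells; values are the mean of four independent replicates.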

U-937 [5] = assay: Induction of p21WAF1/CIP1 expression in human U937 cells at 5 uM after 24 hrs by Western blot; format: functional, cell-based
[6] = target: Histone deacetylase (Homo sapiens) (UniProt Q13547+O15379+Q9UBN7+Q92769+Q9UQL6+Q8WUI4+Q9BY41+Q96DB2+P56524+Q9UKV0+Q969S8); assay: Inhibition of HDAC in human U937 cells assessed as histone H3 acetylation at 5 uM after 24 hrs by Western blot; format: cell-based; details: U-937
In short: (§1)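 Human leukemia U937 cells exposed to 5 µM for 24 h. Acetyl-histone H3 was read by Western blot as a class I HDAC marker, and acetyl-α-tubulin as an HDAC6 marker.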

U-937 [7] = assay: Cell cycle arrest in human U937 cells assessed as accumulation at G1 phase at 5 uM after 30 hrs by FACS; format: functional, cell-based
Histone deacetylase 4 = Histone deacetylase 4 (Homo sapiens, UniProt P56524); assay: Inhibition of human recombinant his tagged HDAC4 expressed in baculovirus
Histone deacetylase 4, sequence (P56524 whole entry): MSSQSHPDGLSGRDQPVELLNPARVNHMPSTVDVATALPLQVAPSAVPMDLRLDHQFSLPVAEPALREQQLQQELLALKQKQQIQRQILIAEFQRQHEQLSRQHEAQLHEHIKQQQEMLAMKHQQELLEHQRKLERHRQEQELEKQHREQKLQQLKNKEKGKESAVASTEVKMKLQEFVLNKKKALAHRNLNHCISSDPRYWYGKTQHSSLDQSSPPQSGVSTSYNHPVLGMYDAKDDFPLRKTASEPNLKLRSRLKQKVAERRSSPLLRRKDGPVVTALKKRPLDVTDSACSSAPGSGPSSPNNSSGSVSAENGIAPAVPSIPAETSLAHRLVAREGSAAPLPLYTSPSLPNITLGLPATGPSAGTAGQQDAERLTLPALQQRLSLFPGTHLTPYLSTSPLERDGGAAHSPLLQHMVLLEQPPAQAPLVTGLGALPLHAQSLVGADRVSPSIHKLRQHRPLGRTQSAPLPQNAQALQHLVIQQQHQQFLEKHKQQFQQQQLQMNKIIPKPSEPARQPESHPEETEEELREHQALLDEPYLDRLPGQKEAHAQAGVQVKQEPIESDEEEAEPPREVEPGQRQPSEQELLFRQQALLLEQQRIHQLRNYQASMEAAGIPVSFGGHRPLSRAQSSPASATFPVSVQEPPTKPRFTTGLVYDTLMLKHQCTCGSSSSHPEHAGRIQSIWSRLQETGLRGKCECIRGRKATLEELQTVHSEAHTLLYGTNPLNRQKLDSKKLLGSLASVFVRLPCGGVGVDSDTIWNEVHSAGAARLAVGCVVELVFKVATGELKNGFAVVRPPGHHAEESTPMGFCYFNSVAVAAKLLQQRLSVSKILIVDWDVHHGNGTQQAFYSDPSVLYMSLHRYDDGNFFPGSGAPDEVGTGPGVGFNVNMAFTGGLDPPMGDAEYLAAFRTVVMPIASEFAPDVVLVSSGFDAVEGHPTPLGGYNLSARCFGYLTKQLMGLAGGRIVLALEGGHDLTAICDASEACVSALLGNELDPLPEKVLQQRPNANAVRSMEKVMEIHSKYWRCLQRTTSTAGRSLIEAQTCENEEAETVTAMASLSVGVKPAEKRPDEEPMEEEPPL

Histone deacetylase 1 = Histone deacetylase 1 (Homo sapiens, UniProt Q13547); assay: Inhibition of human recombinant HDAC1 expressed in baculovirus
Histone deacetylase 1, sequence (Q13547 whole entry): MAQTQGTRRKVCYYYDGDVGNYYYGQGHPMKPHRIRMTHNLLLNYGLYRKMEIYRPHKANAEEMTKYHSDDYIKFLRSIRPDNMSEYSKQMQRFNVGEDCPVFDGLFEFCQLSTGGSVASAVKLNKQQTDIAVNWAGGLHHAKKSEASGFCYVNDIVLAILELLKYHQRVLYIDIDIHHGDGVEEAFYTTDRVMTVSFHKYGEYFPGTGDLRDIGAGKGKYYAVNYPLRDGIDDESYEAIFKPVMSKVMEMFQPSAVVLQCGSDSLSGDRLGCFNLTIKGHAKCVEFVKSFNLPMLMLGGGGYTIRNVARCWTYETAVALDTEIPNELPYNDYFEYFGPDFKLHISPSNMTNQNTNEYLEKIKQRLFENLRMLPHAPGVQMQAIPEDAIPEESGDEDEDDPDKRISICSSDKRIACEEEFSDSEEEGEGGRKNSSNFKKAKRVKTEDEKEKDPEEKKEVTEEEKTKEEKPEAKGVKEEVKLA

[8] = target: T1, Protein deacetylase HDAC6 (Homo sapiens) (UniProt Q9UBN7); assay: Inhibition of HDAC6 in human U937 cells assessed as alpha-tubulin acetylation at 5 uM after 24 hrs by Western blot; format: cell-based; details: U-937; in short: as §1
T1 sequence (whole entry): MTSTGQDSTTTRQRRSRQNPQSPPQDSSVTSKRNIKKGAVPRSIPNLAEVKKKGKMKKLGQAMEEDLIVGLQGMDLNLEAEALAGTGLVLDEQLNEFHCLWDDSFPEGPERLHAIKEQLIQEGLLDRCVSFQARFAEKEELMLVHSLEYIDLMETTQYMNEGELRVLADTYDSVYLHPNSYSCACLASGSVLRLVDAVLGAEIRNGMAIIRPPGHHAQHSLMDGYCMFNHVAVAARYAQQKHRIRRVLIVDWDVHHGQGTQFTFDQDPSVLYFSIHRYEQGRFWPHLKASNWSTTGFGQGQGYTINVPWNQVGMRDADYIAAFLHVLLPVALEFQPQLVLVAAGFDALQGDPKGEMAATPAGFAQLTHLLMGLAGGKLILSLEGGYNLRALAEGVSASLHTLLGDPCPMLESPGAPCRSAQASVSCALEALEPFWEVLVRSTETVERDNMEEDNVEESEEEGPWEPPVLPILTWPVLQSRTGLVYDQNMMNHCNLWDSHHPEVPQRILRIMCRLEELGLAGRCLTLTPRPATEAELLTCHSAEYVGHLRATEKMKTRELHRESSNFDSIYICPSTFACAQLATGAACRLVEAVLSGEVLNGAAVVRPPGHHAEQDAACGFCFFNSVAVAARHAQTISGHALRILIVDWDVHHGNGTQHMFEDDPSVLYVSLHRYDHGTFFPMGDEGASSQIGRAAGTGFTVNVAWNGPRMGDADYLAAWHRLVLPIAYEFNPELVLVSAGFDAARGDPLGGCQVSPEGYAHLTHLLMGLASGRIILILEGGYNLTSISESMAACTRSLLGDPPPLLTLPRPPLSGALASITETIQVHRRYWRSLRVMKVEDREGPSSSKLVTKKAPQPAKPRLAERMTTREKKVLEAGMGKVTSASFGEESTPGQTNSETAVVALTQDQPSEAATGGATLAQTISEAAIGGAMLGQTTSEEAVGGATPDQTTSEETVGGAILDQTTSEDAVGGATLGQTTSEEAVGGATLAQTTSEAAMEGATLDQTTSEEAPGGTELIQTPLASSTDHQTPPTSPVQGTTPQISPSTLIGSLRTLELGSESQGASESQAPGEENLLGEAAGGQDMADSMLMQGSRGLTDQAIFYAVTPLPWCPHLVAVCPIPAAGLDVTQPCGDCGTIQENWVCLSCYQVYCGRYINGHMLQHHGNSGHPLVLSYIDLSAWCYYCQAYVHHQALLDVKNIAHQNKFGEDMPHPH

Row | Structure (SMILES) | GI50 (HepG2) [µM] | GI50 (A549) [µM] | GI50 (PC-3) [µM] | GI50 (HCT-116) [µM] | IC50 [3] [µM] | inhibition [6] | IC50 (Histone deacetylase 4) [µM] | IC50 (Histone deacetylase 1) [µM] | inhibition [8] | Activity (U-937 [1]) | Activity (U-937 [2]) | Activity (U-937 [4]) | Activity (U-937 [5]) | Activity (U-937 [7])
1 | Cc1ccc(-c2cnc(N(CCOc3ccccc3)Cc3ccc(C(=O)NO)cc3)s2)cc1 | 12 | 14 | 7.86 | 8.81 | 0.041 | Active | > 50 | 2.3 | inactive | – | Active | Active | Active | Active
2 | O=C(CCCCCCC(=O)Nc1ccccc1)NO [VORINOSTAT] | 63.5 | > 200 | 8.17 | 2.69 | 0.053 | – | – | – | – | – | – | – | – | –
3 | Cc1ccc(-c2cnc(N(Cc3ccccc3)Cc3ccc(C(=O)NO)cc3)s2)cc1 | 34 | 4.41 | 10.3 | 48.8 | 3.11 | – | – | – | – | – | – | – | – | –
4 | Cc1ccc(-c2cnc(N(CCCCOc3ccccc3)Cc3ccc(C(=O)NO)cc3)s2)cc1 | 16.6 | 14.2 | 10.3 | 0.68 | 0.057 | Active | – | – | Active | – | – | – | – | Active
5 | Cc1ccc(OCCN(Cc2ccc(C(=O)NO)cc2)c2ncc(-c3ccc(C)cc3)s2)cc1 | 11.5 | 11.2 | 5.57 | 17.3 | 0.101 | Active | > 50 | 1.05 | Active | – | Active | Active | Active | Active
6 | Cc1ccc(OCCCN(Cc2ccc(C(=O)NO)cc2)c2ncc(-c3ccc(C)cc3)s2)cc1 | 12.2 | 32.5 | 9.33 | 12.6 | 1.07 | Active | – | – | Active | – | – | – | Active | Active
7 | Cc1ccc(-c2cnc(N(CCCOc3ccccc3)Cc3ccc(C(=O)NO)cc3)s2)cc1 | 23.4 | 2.53 | 17.5 | 4.14 | 0.195 | Active | – | – | Active | – | – | – | Active | Active

The next compounds have a lower GI50 (HepG2) than those just listed; values first:

Row | GI50 (HepG2) [µM] | GI50 (A549) [µM] | GI50 (PC-3) [µM] | GI50 (HCT-116) [µM] | IC50 [3] [µM] | inhibition [6] | IC50 (Histone deacetylase 4) [µM] | IC50 (Histone deacetylase 1) [µM] | inhibition [8] | Structure (SMILES) | Activity (U-937 [1]) | Activity (U-937 [2]) | Activity (U-937 [4]) | Activity (U-937 [5]) | Activity (U-937 [7])
8 | 11 | 8.63 | 1.22 | 0.58 | 1.67 | – | – | – | – | Cc1ccc(OCCCCN(Cc2ccc(C(=O)NO)cc2)c2ncc(-c3ccc(C)cc3)s2)cc1 | Active | Active | Active | – | –
9 | 8.76 | 4.63 | 13.3 | 6.5 | 1.59 | – | – | – | – | CCCCCCCCN(Cc1ccc(C(=O)NO)cc1)c1ncc(-c2ccc(C)cc2)s1 | – | – | – | – | –
10 | 7.42 | 3.71 | 5.27 | 4.85 | 2.79 | – | – | – | – | CCCCCCN(Cc1ccc(C(=O)NO)cc1)c1ncc(-c2ccc(C)cc2)s1 | – | – | – | – | –
11 | 7.42 | 20.4 | 9.34 | 5.9 | 0.494 | – | – | – | – | Cc1ccc(-c2cnc(N(Cc3ccc(C(=O)NO)cc3)CC(C)C)s2)cc1 | – | – | – | – | –
12 | 7.02 | 9.14 | 5.06 | 23.3 | 4.33 | – | – | – | – | CCCCCN(Cc1ccc(C(=O)NO)cc1)c1ncc(-c2ccc(C)cc2)s1 | – | – | – | – | –
13 | 4.3 | 4.78 | 6.41 | 8.78 | 1.35 | – | – | – | – | CCCCN(Cc1ccc(C(=O)NO)cc1)c1ncc(-c2ccc(C)cc2)s1 | – | – | – | – | –
14 | 2.55 | 3.31 | 9.16 | 5.8 | 0.052 | – | – | – | – | CCCN(Cc1ccc(C(=O)NO)cc1)c1ncc(-c2ccc(C)cc2)s1 | – | – | – | – | –
15 | 2.18 | 3.83 | 1.15 | 7.8 | 0.168 | – | – | – | – | Cc1ccc(-c2cnc(N(Cc3ccc(C(=O)NO)cc3)C(C)C)s2)cc1 | – | – | – | – | –
16 | 1.12 | 2.7 | 10.3 | 6.87 | 0.054 | – | – | – | – | CCN(Cc1ccc(C(=O)NO)cc1)c1ncc(-c2ccc(C)cc2)s1 | – | – | – | – | –
